Measurements collected from several papers.
Each line is one published result; the experiments were not run side by side.
Target: Glycogen synthase kinase-3 beta (GSK3B, Homo sapiens, UniProt P49841)
Method: competition with immobilised ligand

| SMILES | read-out | concentration | remaining binding |
| --- | --- | --- | --- |
| C[C@@H]1CN(c2ccc3ncc(-c4ccc5[nH]nc(C6CC6)c5c4)n3n2)C[C@H](C)O1 | binding | 50 nM | 76% |
| O=C(Nc1c[nH]nc1C(=O)NC1CCNCC1)c1cc(F)cc(F)c1 | binding | 1 µM | 0.5% |
| O=C(c1ccc(Nc2ncc(Cl)c(-c3cc4ccccc4s3)n2)cc1)N1CCC(N2CCCC2)CC1 | binding | 1 µM | 37% |
| N#Cc1ccccc1CSc1nnc2c(n1)[nH]c1ccccc12 | binding | 10 µM | 100% |
| CCN1CCN(Cc2ccc(C(=O)Nc3ccc(C)c(Oc4ccc5c(c4)CC(=O)N5)c3)cc2C(F)(F)F)CC1 | binding | 1 µM | 100% |
| F[C@@H]1CCN(c2nccc(-c3cnn4ncccc34)n2)C1 | binding | 1 µM | 75% |
| CN(C)CC#Cc1ccc(OCCCc2sc(N3CCc4cccc(C(=O)Nc5nc6ccccc6s5)c4C3)nc2C(=O)O)c(F)c1 | cell-free assay | 1 µM | 93% |
| Cc1cnc(Nc2ccc(C(=O)N3CCC(N4CCCC4)CC3)cc2)nc1-c1cc2ccccc2s1 | binding | 1 µM | 51% |
| FC(F)(F)Oc1cccc(-c2cnc3ccc(-c4ccncc4)nn23)c1 | cell-free assay | 5 µM | 78% |
| Cn1nc(C(=O)NCc2ccc(C(=O)O)cc2)cc1-c1ccc2[nH]ccc2c1 | cell-free assay | 0.1 µM | 78% |
| COc1cnc(Nc2cccc(S(N)(=O)=O)c2)nc1N1CCN(c2ccccc2)C(=O)C1 | binding | 1 µM | 91% |
| Cc1cc(NC(=O)c2cccc(S(F)(F)(F)(F)F)c2)cc(-n2ccn3nc(-c4cccnc4)cc23)c1 | cell-free assay | 1 µM | 85.4% |
| C[C@H]1CCN(c2nccc(-c3cnn4ncccc34)n2)C1 | binding | 1 µM | 98% |
| N#Cc1ccc(Nc2ccc3[nH]c(=O)[nH]c3c2)c(Cl)c1 | cell-free assay | 1 µM | 96% |
| COC(=O)Nc1nc2ccc(C(=O)c3ccccc3)cc2[nH]1 | cell-free assay | 10 µM | 35% |
| O=C(c1ccc(Nc2ncc(Cl)c(-c3ccc(Cl)s3)n2)cc1)N1CCC(N2CCCC2)CC1 | binding | 1 µM | 60% |
| COc1ncc2cc3ccccc3nc2c1C#N | cell-free assay | 5 µM | 99% |
| CN(C)C(=O)Cn1cc(-c2nc(C3(c4ccc(-c5cnc(N)nc5)cc4)CC3)no2)cn1 | cell-free assay | 1 µM | 81% |
| c1cncc(-c2cccc(Nc3nccc(NC4CCCCC4)n3)c2)c1 | binding | 10 µM | 89% |
